Series [1] relates to H1975 (L858R T790M) xenografts. Briefly: H1975 subcutaneous xenograft study. Format: in vivo, BALB/c nude mouse. The conditions noted are these: BEBT-109 30 and 60 mg/kg.
The subject of a further series is PC-9 (Del19) xenografts. Briefly: PC-9 subcutaneous xenograft study. The series is classed as in vivo, BALB/c nude mouse. The conditions noted are these: BEBT-109 60 mg/kg, osimertinib 25 mg/kg (MTD doses). The essentials: (§1)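 Female BALB/c nude mice, 7–8 weeks old, inoculated subcutaneously in the right armpit with 2–5 × 10⁶ cells/ml in 0.1 ml PBS (PC-9 in 50% matrigel). Randomised at n = 8 per group; oral test compound started at 200–300 mm³. Tumors measured by caliper, with V = length × width²/2; survival followed after treatment.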

In series [2] the test system is EGFR A767_V769dupASV-driven Ba/F3 tumor model. Briefly: Ba/F3 EGFR A767_V769dupASV xenograft study. The series is classed as in vivo, BALB/c nude mouse. The conditions noted are these: BEBT-109 40 mg/kg bid, osimertinib 20 mg/kg qd (MTD doses), 14 days, n = 8.
The nature of series [3]: Tolerability in xenograft studies. The series is classed as in vivo, BALB/c nude mouse. The conditions noted are these: HCC827, PC-9 and exon 20 insertion xenograft models.
Series [4] deals with HCC827 (Del19) xenografts. Briefly: HCC827 subcutaneous xenograft study. The series is classed as in vivo, BALB/c nude mouse. The conditions noted are these: BEBT-109 60 mg/kg, osimertinib 25 mg/kg (MTD doses). The essentials:
as §1

Series [5] concerns EGFR wild-type cell lines (H460, Calu-6 and LOVO) and EGFR-deficient Ba/F3 cells. Briefly: Cell proliferation assay, summary over the panel. The conditions noted are these: read-out: mean IC50 values. Format: cell-based.
Another series deals with H1975 cells. Briefly: Cell cycle analysis. Format: cell-based, human. The conditions noted are these: 1 nmol/L, 24 h. In outline:
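H1975 cells plated at 2 × 10⁵ per well and allowed to adhere, then exposed to 1 nmol/L test compound for 24 h. Cells fixed in 75% ethanol at −20 °C overnight, washed in PBS, and stained with DNA staining solution for 30 min at room temperature in the dark. DNA content analysed immediately by flow cytometry; n = 3.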

The next series relates to H1975 (L858R T790M). As to the kind of experiment: Cell proliferation assay. Format: cell-based. The conditions noted are these: Homo sapiens, NCI-H1975, 72 h.
A further series concerns LOVO (wild-type EGFR). The conditions noted are these: read-out: potency in wild-type EGFR cell line (measure not given); ref [20]; cited from earlier work.
The next series concerns PC-9 (Del19). The conditions noted are these: read-out: potency against Del19 (measure not given); ref [20]; cited from earlier work.
For the next series, the system named is H1975 (T790M). The conditions noted are these: read-out: potency against T790M (measure not given); ref [20]; cited from earlier work.

Where only a bound is given, the exact number is not on record here.

Regarding `C=CC(=O)Nc1cc(Nc2nccc(-c3cn(C)c4ccccc34)n2)c(OC)cc1N(C)CCN(C)C` [Osimertinib], the “host mice survival post treatment” value in series [1] (osimertinib 25 mg/kg) is recorded as more than 30 days. In addition, the tumor regression result in [1] (osimertinib 25 mg/kg (MTD), daily, four weeks) is “complete H1975 tumor regression”; in the series on PC-9 (Del19) xenografts, “complete tumor regression”; in series [4], “complete tumor regression”. Also, the tumor growth entry in series [2] is on record as “sustained tumor regression was not observed”. Besides, the body weight entry in [3] is recorded as “Neither drug caused significant body weight loss”. The results for the IC50 (in series [5]; with H1975 (L858R T790M)) were more than 1000 nM and 3.9 nM, respectively. Moreover, the “effect on cell-cycle progression” value with H1975 cells is recorded as “did not change the cell cycle profile”.
As for `C=CC(=O)Nc1cc(Nc2nccc(-c3c[nH]c4ccccc34)n2)c(OC)cc1N(C)CCN(C)C` [AZ5104], the IC50 was 33 nM with LOVO (wild-type EGFR), 2 nM with PC-9 (Del19) and 2 nM in the series on H1975 (T790M).

The values above are taken from article PMC7745057 (Translational Oncology, 2020).
